# Assay: Toxicity liver stage against HepG2, at 10uM
# Format: cell-based
# Set-up: test concentration 10 uM, cell line HepG2-A16-CD81EGFP
# Conditions: human, HepG2-A16-CD81EGFP cells; read-out: INHIBITION
# Outline: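 Uninfected HepG2-A16-CD81EGFP cells, 3 × 10^3 per well, 1536-well, plated on prespotted compound at 10 μM final, parasite-free screening media added to match infected plates; puromycin 10 μM positive, DMSO 0.5% negative; run in parallel with 48 h PbLuc assay at 37 °C, 5% CO2; viability by CellTiter-Glo luminescence, normalized to controls.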
row,Compound,cytotoxicity at 10 µM [%]
1,Cc1cc(CCC(=O)O)nc(C2CCCN2c2ccnc(C)n2)n1 (stereo unspecified),-8.12
2,CSCCC(NC(N)=O)C(=O)NCc1c(C)nn(-c2ccccc2)c1C (stereo unspecified),8.15
3,COc1ccc2c(c1)C1(CCN(Cc3cnn(C)c3)CC1)N(C)CC2,-136
4,CCCNC(=O)NC(C)c1ccccn1 (stereo unspecified),-8.26
5,COc1cc(OC)cc(C2(O)CCN(Cc3ncc(C)o3)CC2)c1,17
6,CN(C)S(=O)(=O)c1ccc(CN2CCCC2c2ccc[nH]2)o1 (stereo unspecified),-4.03
7,COc1ccc(OC)c(C2CCN(C3CCOCC3)C2)c1 (stereo unspecified),-6.28
8,Cc1oncc1C(=O)N1CCC2(CC1)CN(S(C)(=O)=O)c1ccccc12,1.47
9,CCN(Cc1ccco1)C(=O)NCC(c1cccs1)N(C)C (stereo unspecified),16.3
10,CCc1nnc2n1CCN(Cc1noc(-c3cccc(C)c3)n1)C2,12
11,Cc1ccc(S(=O)(=O)N2CCn3nc(C)nc3C2)c(Cl)c1,5.09
12,O=C(c1cc(COc2ccc3c(c2)OCO3)[nH]n1)N1CC=CC1CO (stereo unspecified),-6.49
13,CSC(C)C(=O)N1CCCN(c2ncccc2C#N)CC1 (stereo unspecified),-1.2
14,CNC(=O)c1cc2c(nc1NCC(C)C)CCN(c1ccncn1)CC2,7.95
15,CC(C(=O)NCc1ccc(N2CCCC2)nc1)n1cncn1 (stereo unspecified),-22.4
16,Cc1cc(N2CCOC(C)(C(=O)N(C)C)C2)ncn1 (stereo unspecified),-0.277
17,COCCN(Cc1c(C)nn(C)c1C)C(=O)C1COc2ccccc2C1 (stereo unspecified),-3.87
18,CC(=O)N1CCOC(c2ccnc(N(C)C)n2)C1 (stereo unspecified),1.62
19,C=C(C)CN1CCC(NC(=O)NCCc2cccc(C(N)=O)c2)CC1,11.4
20,CNc1cncc(C2CCCN2S(=O)(=O)c2ccc(F)cc2)n1 (stereo unspecified),-3.21
21,N#Cc1cccc(NC(=O)N[C@H](CO)c2ccccc2)c1,-12.2
22,CC(C)CCc1cc(C(=O)O)nc2[nH]c(=O)[nH]c(=O)c12,4.31
23,Cn1cc(CN2CCc3ccc(=O)n(CC4CC4)c3CC2)cn1,3.24

row,Compound,cytotoxicity at 10 µM [%]
1,O=C(CCc1nc2cc(Br)cnc2[nH]1)NCCN1CCOCC1,5.08
2,CC(SCCC(=O)NC(N)=O)c1cccc(F)c1 (stereo unspecified),5.28
3,Cc1nc(C)n(CC2CCCN2CC(=O)Nc2cccnc2)n1 (stereo unspecified),2.04
4,COc1ccccc1C(C)N1CCN(S(=O)(=O)N(C)C)CC1 (stereo unspecified),-8.8
5,c1ccc(C2(NCC3CNc4ccnn4C3)CCC2)cc1 (stereo unspecified),-5.34
6,O=C(c1cccnc1N1CCOCC1)N1CCCC(n2ccnc2)C1 (stereo unspecified),-3.56
7,Cc1cc(C)n(CC2CN(CCOc3cccc(F)c3)CCO2)n1 (stereo unspecified),-7.44
8,CN1CCC(N(C)C(=O)c2cnn(-c3cc(F)ccc3F)c2N)CC1,-8.47
9,O=C(Cc1ccccn1)N1CCN(C(=O)CC2CCCCC2)CC1,5.35
10,COCCNC(=O)C1CN(Cc2ccsc2)Cc2ccnn2C1 (stereo unspecified),-6.07
11,CCOC1CCCN(C(=O)CCOc2ccc(C)cc2OC)C1 (stereo unspecified),-9.22
12,CCc1ncc(CN2CCOC(Cc3cccc(F)c3)C2)cn1 (stereo unspecified),0.0753
13,COCCNC(=O)Cn1c(-c2ccco2)cc2cccnc21,-5.09
14,CC(C)CCN1CCCC12Cc1ccccc1CNC2=O (stereo unspecified),7.61
15,Cc1cc(NCCS(C)(=O)=O)nc2ccccc12,0.748
16,Cc1nc2cc(O)nn2c(C)c1CCC(=O)NCc1cc(Br)cs1,-3.04
17,OC(CN1CCC(c2ccn[nH]2)CC1)c1cc(F)ccc1F (stereo unspecified),-12.3
18,CC(C)Cn1nnnc1SC(C(=O)NCc1cccnc1)C(C)C (stereo unspecified),-4.05
19,Cc1ncsc1-c1nnc(C2CCN(Cc3cccc(Cl)c3)CC2)o1,-8.19
20,O=C(c1ccccn1)N1CCc2c(nc(-c3ccncc3)[nH]c2=O)C1,2.99
21,CC(C)NC(=O)NC[C@H]1OC[C@@H](NCc2ccncc2)[C@@H]1O,-4.07
22,CCN(CC)C(=O)Cn1cc(-c2nc(-c3ccccc3C)no2)nn1,-2.46
23,Cc1cncc(C(=O)NCC2COCc3c(C)nnn3C2)c1 (stereo unspecified),-2.03

row,Compound,cytotoxicity at 10 µM [%]
1,COc1cccc(CN2CCN(Cc3ccc4nonc4c3)CC2=O)c1,-1.98
2,O=c1c(S(=O)(=O)N2CCCC2)cccn1Cc1ccccc1Cl,2.96
3,Cn1ncc2c(NCC3CCS(=O)(=O)C3)nc(-c3ccncc3)nc21 (stereo unspecified),-3.91
4,Cc1cnccc1CN1CC[C@@](C)(O)[C@H](Oc2cccc(F)c2)C1,1.52
5,Cc1oncc1C(=O)N1CC[C@H]2[C@@H]1CCC(=O)N2c1cccnc1,-76.3
6,CNc1ncc(CN(C)CCN2CCCCC2)cn1,17.7
7,Cc1cnc(N2CCC3(CC2)CC3C(=O)NCC2CC2)nc1 (stereo unspecified),6.34
8,COCCNC(=O)CSc1nnc(OC(C)C)s1,-5.7
9,COc1ccccc1C1=NOC(CC2(C(=O)NCCO)CCOCC2)C1 (stereo unspecified),-26.2
10,CCNC(=O)CNC(=O)c1nc(C2CC2)n(-c2ccccc2Cl)n1,5.91
11,Cc1nnc([C@H]2CCN(CCCc3ccccc3)C2)o1,2.87
12,CNC(=O)c1cccnc1N1CCN(Cc2ccccc2)C(CCO)C1 (stereo unspecified),-6.03
13,CC(C)n1cc(CN2CCCN(C(=O)C(C)n3cncn3)CC2)cn1 (stereo unspecified),-16.2
14,O=C(CCc1cc(Br)cs1)NCCCn1ccnc1,1.08
15,CNS(=O)(=O)c1cccc(C(C)NCc2cccc(O)c2)c1 (stereo unspecified),1.14
16,Cc1nccc(C(=O)N2CCCN(Cc3nccn3C(C)C)CC2)n1,-10.2
17,Cc1nc(C)c(C(=O)N2CCCC2c2nnc3n2CCCCC3)s1 (stereo unspecified),-2.62
18,N#Cc1cnn(CCN2CCOC(CNc3cccnn3)C2)c1 (stereo unspecified),-3.85
19,NC(=O)CN1CCCC1c1csc(Nc2cnccn2)n1 (stereo unspecified),-11.2
20,Cn1c(CN2CCOCC2)cc(=O)c(O)c1CN1CCCC1,-1.07
21,O=S(=O)(Nc1cnn(C2CCOCC2)c1)c1ccc(Br)cc1,5.05
22,COCCn1cc(CC(=O)Nc2cc(C)n(C)n2)c2ccccc21,-1.96
23,Cc1ccc(CN2CCC3(CC2)CC(NC(=O)c2ccccn2)CO3)o1 (stereo unspecified),3.8

row,Compound,cytotoxicity at 10 µM [%]
1,O=C(c1cc[nH]n1)N1CCC2(CC1)CC(Oc1cccnc1)CO2 (stereo unspecified),6.7
2,CCCS(=O)(=O)NC1CCN(c2nnc(C)c(C)c2C#N)CC1,3.28
3,Cc1ccc2nc(C(=O)N3C[C@@H](C(=O)O)[C@H](c4ccccc4)C3)cn2c1,5.96
4,CN(C)C(CNC(=O)c1cccc(-n2cnnn2)c1)c1ccccc1Cl (stereo unspecified),-6.08
5,CCc1nc(CN2CCCN(C(=O)CCSC)CC2)cs1,-5.41
6,O=C(Nc1nc2c(s1)CCC2)c1cccnc1N1CCOCC1,8.5
7,CNC(=O)[C@@]12CCC3(CCN(C(=O)C(C)C)CC3)[C@@H]1CN(S(C)(=O)=O)C2,3.89
8,Cc1cccc(CN2C(=O)CC[C@@H]3[C@H]2CCN3Cc2nccn2C)n1,-81.9
9,CC(C)Oc1ccc(CN2CCN3CCN(C)CC3C2)cc1CO (stereo unspecified),-3.42
10,c1ccc(CO[C@H]2CO[C@@]3(CCN(Cc4ccoc4)C3)C2)nc1,-15.3
11,CCc1nc(CC)n(CC(=O)N(C)Cc2ccc(F)cc2)n1,5.25
12,Cc1nnc(CN2CCC(Oc3ccc(F)cc3)CC2)o1,-11.8
13,CN(CCc1ccccc1)C(=O)CN1C(=O)OC[C@@H]1c1ccccc1,-47
14,O=S(=O)(c1ccccc1)N1CCCC(Cn2cncn2)C1 (stereo unspecified),-4.28
15,CNC(=O)c1ccc(NC(=O)NC(C)c2cc(C)oc2C)c(C)c1 (stereo unspecified),-10.6
16,O=C(Nc1ccncc1)C1=NN(c2ccccc2)C(=O)CN1,2.76
17,O=C(c1ncc[nH]1)N1CCC(Cn2cc(-c3cccc(Cl)c3)nn2)CC1,-12.8
18,CC(c1nccs1)n1cc(-c2cc(CN3CCCCC3)cs2)nn1 (stereo unspecified),1.22
19,Cn1cc(CNc2nc3cc(Cl)ccc3n2C)cn1,16.8
20,CC(C)CN1C[C@@H]2C[C@H](C(=O)NCc3cccnc3)[C@H](C1)O2,2.5
21,CCOc1cc2c(cc1CCC(=O)O)CCC2,-4.63
22,Cc1cc(C)n(C2CCCN(C(=O)Cc3ccc(C#N)cc3)C2)n1 (stereo unspecified),-1.31
23,CCc1nnc(C(C)N2CCCN(C(=O)OCC(C)C)CC2)o1 (stereo unspecified),4.96

row,Compound,cytotoxicity at 10 µM [%]
1,O=C([C@H]1COC[C@H]2CN(C3CCOCC3)C[C@H]21)N1CCC(F)CC1,-112
2,CN(Cc1ccc(N2CCOCC2)cc1)Cc1noc(C(C)(C)C)n1,14
3,Cc1cc(C)cc(OCCN(C)C(=O)NC(C)c2nncn2C)c1 (stereo unspecified),-19.1
4,Cc1nc(NCc2ccccn2)c2c(n1)c(C)nn2C,-1.02
5,Cc1ccc(C(=O)N2CCN(C(=O)Nc3ccccn3)CC2)o1,2.14
6,Cn1cc2ncn(CCNc3cccnc3)c(=O)c2n1,2.52
7,CC(=O)N1CCN(Cc2ccc(OCc3nccn3C)cc2)CC1,-2.68
8,Cc1ccc(SC2CCCC2)c(C(=O)NCc2n[nH]c(=O)[nH]2)c1,-38.4
9,CN(C)CCn1c2c(ccc1=O)CC(NCc1cnn(C)c1)CC2 (stereo unspecified),-105
10,Cn1ncc(NCc2cccc(COC(C)(C)C)c2)c(Cl)c1=O,42.2
11,c1ccc(-c2ncc3c(n2)C2(CCN(CC4CC4)C2)COC3)cc1 (stereo unspecified),0.975
12,CSCCC(Nc1nc(C)cc(C)n1)C(=O)NC(C)(C)CO (stereo unspecified),-5.15
13,O=C(c1ccco1)N(CC(F)(F)F)C1CCOCC1,-12.3
14,O=S(=O)(NCC1(c2cccs2)CCOCC1)c1cccnc1,-3.51
15,CC(=O)Nc1nc(C)c(S(=O)(=O)NCCc2ccccn2)s1,-5
16,C=Cc1ccc(C(=O)NC2CCCc3nc(N(C)C)ncc32)cc1 (stereo unspecified),8.18
17,Cc1ccc(C(=O)N2C[C@H](OCC3CCOCC3)[C@H]3OCCC[C@H]32)o1,-0.714
18,CCn1cc(CN2CCCN(C(=O)CCc3nccs3)CC2)cn1,-2.53
19,Cc1cc(C)c2c(N(C)CC3CCOC3)ncnc2n1 (stereo unspecified),-146
